According to ChEMBL document CHEMBL3414437, “Synthesis of CDDO-amino acid-nitric oxide donor trihybrids as potential antitumor agents against both drug-sensitive and drug-resistant colon cancer” (J Med Chem, 2015):
Active and inactive are the calls of the source. The rule behind the calls is not given here.

What was measured:
[1] = Antitumor activity against FU-resistant human HCT8 cells xenografted in nude BALB/c mouse assessed as reduction in tumor weight at 59.4 umol/kg administered as via oral gavage daily for 21 days; type: functional; conditions: HCT-8, po, 504 h
Procedure, shortened: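 Male BALB/c nude mice, 6–8 weeks old, inoculated s.c. in the right flank with HCT-8/5-FU cells (2 × 10^6). Once tumors reached 180–200 mm3 (days 9–11), mice were randomized (n = 8) to daily oral gavage for 21 days in cremophor-EL/DMSO/PBS (1:1:8). Tumor volume = W2(L/2), caliper-measured every other day, blinded; tumors weighed at end.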

HCT-8 [2] = assay: Inhibition of HIF-1alpha protein expression in FU-resistant human HCT8 cells at 1 uM incubated for 24 hrs by Western blotting method; type: functional, cell-based
Procedure, shortened: (§1)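 Cells (1 x 10^6) grown 24 h in 6 cm dishes, then exposed in duplicate for 24 h to 0.25, 0.5 or 1 µM compound, with or without PTIO. Lysates (20 µg/lane) were run on 7.5% SDS-PAGE, blotted to PVDF and blocked in 5% milk. HRP secondaries with ECL detection; bands quantified by densitometry against β-actin or GAPDH. Three separate experiments, mean ± SD.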

Mus musculus [3] = assay: Toxicity in nude BALB/c mouse xenografted with FU-resistant human HCT8 cells assessed as abnormal size changes in kidney at 59.4 umol/kg administered as via oral gavage daily for 21 days; type: organism-based, HCT-8; conditions: in vivo, 504 h
Procedure, shortened: (§2)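 Male BALB/c nude mice aged 6-8 weeks, implanted s.c. in the right flank with HCT-8/5-FU cells (2 × 10^6). Once tumors reached 180-200 mm3 (days 9-11), randomized to daily gavage for 21 days in cremophor-EL/DMSO/PBS (1:1:8), 0.2 mL. At the end, liver, kidney, lung and heart checked for size, colour and weight. n = 8 per group.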

HCT-8 [4] = assay: Inhibition of P-gp protein expression in FU-resistant human HCT8 cells at 1 uM incubated for 24 hrs by Western blotting method; type: functional, cell-based; procedure, shortened: as §1
HCT-8 [5] = assay: Inhibition of ERK protein phosphorylation in FU-resistant human HCT8 cells at 1 uM incubated for 24 hrs by Western blotting method; type: cell-based; procedure, shortened: as §1
Mus musculus [6] = assay: Toxicity in nude BALB/c mouse xenografted with FU-resistant human HCT8 cells assessed as body weight level at 59.4 umol/kg administered as via oral gavage daily for 21 days (reference value: 20.8 +/- 2.2 g); type: organism-based, HCT-8; conditions: in vivo, 504 h
Procedure, shortened: (§3)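 Male BALB/c nude mice, 6-8 weeks old, inoculated s.c. in right flank with HCT-8/5-FU cells (2 × 10^6/mouse). Once tumors reached 180-200 mm3 (9-11 days post-implantation), mice were randomized and dosed by gavage daily for 21 consecutive days in cremophor-EL/DMSO/PBS (1:1:8) (vehicle alone 0.2 mL). Body weights recorded on day 1 and day 21. Organ size, color and weights were inspected for liver, kidney, lung and heart. n = 8 per group; mean ± SD.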

Mus musculus [7] = assay: Toxicity in nude BALB/c mouse xenografted with FU-resistant human HCT8 cells assessed as abnormal size changes in heart at 59.4 umol/kg administered as via oral gavage daily for 21 days; type: organism-based, HCT-8; conditions: in vivo, 504 h; procedure, shortened: as §2
Mus musculus [8] = assay: Toxicity in nude BALB/c mouse xenografted with FU-resistant human HCT8 cells assessed as body weight level at 17.8 umol/kg administered as via oral gavage daily for 21 days (reference value: 22.3 +/- 1.9 g); type: organism-based, HCT-8; conditions: in vivo, 504 h; procedure, shortened: as §3
Mus musculus [9] = assay: Toxicity in nude BALB/c mouse xenografted with FU-resistant human HCT8 cells assessed as body weight level at 35.7 umol/kg administered as via oral gavage daily for 21 days (reference value: 21.1 +/- 1.5 g); type: organism-based, HCT-8; conditions: in vivo, 504 h; procedure, shortened: as §3
Mus musculus [10] = assay: Toxicity in nude BALB/c mouse xenografted with FU-resistant human HCT8 cells assessed as abnormal size changes in liver at 17.8 to 35.7 umol/kg administered as via oral gavage daily for 21 days; type: organism-based, HCT-8; conditions: in vivo, 504 h; procedure, shortened: as §2
HCT-8 [11] = assay: Inhibition of BCRP protein expression in FU-resistant human HCT8 cells at 1 uM in presence of NO scavenger carboxy-PTIO incubated for 24 hrs by Western blotting method; type: functional, cell-based; procedure, shortened: as §1
HCT-8 [12] = assay: Inhibition of ERK protein phosphorylation in human HCT8 cells at 0.25 to 1 uM incubated for 24 hrs by Western blotting method; type: cell-based; procedure, shortened: as §1
[13] = target: RAC-alpha serine/threonine-protein kinase (Homo sapiens) (UniProt P31749); assay: Inhibition of AKT protein phosphorylation in FU-resistant human HCT8 cells at 0.25 to 1 uM incubated for 24 hrs by Western blotting method; type: cell-based; conditions: HCT-8; procedure, shortened: as §1
Mus musculus [14] = assay: Toxicity in nude BALB/c mouse xenografted with FU-resistant human HCT8 cells assessed as abnormal weight changes in liver at 17.8 to 35.7 umol/kg administered as via oral gavage daily for 21 days; type: organism-based, HCT-8; conditions: in vivo, 504 h; procedure, shortened: as §2
Mus musculus [15] = assay: Toxicity in nude BALB/c mouse xenografted with FU-resistant human HCT8 cells assessed as abnormal weight changes in heart at 17.8 to 35.7 umol/kg administered as via oral gavage daily for 21 days; type: organism-based, HCT-8; conditions: in vivo, 504 h; procedure, shortened: as §2
HCT-8 [16] = assay: Induction of apoptosis in 5-FU resistant human HCT8 cells incubated for 24 hrs by FITC-Annexin-V and propidium iodide staining based flow cytometry; type: functional, cell-based
HCT-8 [17] = assay: Inhibition of HIF-1alpha protein expression in FU-resistant human HCT8 cells at 0.25 to 1 uM incubated for 24 hrs by Western blotting method; type: functional, cell-based; procedure, shortened: as §1
[18] = Toxicity in female ICR mouse assessed as mouse mortality at 2.38 x 10^3 umol/kg administered as single dose via oral gavage measured up to 14 days post treatment; type: organism-based; conditions: in vivo
Procedure, shortened: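 Female or male adult ICR mice, 10 per sex group, were randomised and given a single oral gavage dose of 2,000 mg/kg in cremophor-EL/DMSO/PBS (1:1:8). Total mortality was recorded over days 1–14, and body weight on days 0, 7 and 14 as mean ± SD.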

HCT-8 [19] = assay: Inhibition of P-gp protein expression in FU-resistant human HCT8 cells at 1 uM in presence of NO scavenger carboxy-PTIO incubated for 24 hrs by Western blotting method; type: functional, cell-based; procedure, shortened: as §1
Mus musculus [20] = assay: Toxicity in ICR mouse assessed as body weight changes at 0.60 x 10^3 to 2.38 x 10^3 umol/kg administered as single dose via oral gavage measured up to 14 days post treatment; type: organism-based; conditions: in vivo, 336 h
Procedure, shortened: (§4)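 Adult ICR mice of either sex were randomised and given a single oral gavage dose of 500, 1000, 1500 or 2000 mg/kg in cremophor-EL/DMSO/PBS (1:1:8). Survival, behaviour, water and food intake, body weight and activity were monitored for up to 14 days. Body weights were taken on days 0, 7 and 14.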

HCT-8 [21] = assay: Inhibition of HIF-1alpha protein expression in human HCT8 cells at 0.25 to 1 uM incubated for 24 hrs by Western blotting method; type: functional, cell-based; procedure, shortened: as §1
Mus musculus [22] = assay: Toxicity in ICR mouse assessed as abnormality in eating behavior at 0.60 x 10^3 to 2.38 x 10^3 umol/kg administered as single dose via oral gavage measured up to 14 days post treatment; type: organism-based; conditions: in vivo, 336 h; procedure, shortened: as §4
Mus musculus [23] = assay: Toxicity in nude BALB/c mouse xenografted with FU-resistant human HCT8 cells assessed as abnormal color changes in liver at 17.8 to 35.7 umol/kg administered as via oral gavage daily for 21 days; type: organism-based, HCT-8; conditions: in vivo, 504 h; procedure, shortened: as §2

Sequence of RAC-alpha serine/threonine-protein kinase (Homo sapiens) (P31749 whole entry): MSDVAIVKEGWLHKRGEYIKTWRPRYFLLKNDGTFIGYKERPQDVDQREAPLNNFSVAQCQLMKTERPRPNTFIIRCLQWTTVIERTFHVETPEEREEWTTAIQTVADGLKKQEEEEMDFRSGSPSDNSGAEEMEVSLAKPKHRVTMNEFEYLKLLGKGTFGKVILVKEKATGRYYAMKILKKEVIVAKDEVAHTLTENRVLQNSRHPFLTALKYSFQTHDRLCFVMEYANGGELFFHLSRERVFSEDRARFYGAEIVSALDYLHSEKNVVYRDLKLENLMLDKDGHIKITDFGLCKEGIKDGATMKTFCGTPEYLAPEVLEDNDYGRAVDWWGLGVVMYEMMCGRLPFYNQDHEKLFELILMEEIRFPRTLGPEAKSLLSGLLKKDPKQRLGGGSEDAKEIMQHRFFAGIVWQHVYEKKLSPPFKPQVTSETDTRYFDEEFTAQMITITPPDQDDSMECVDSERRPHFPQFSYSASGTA

COC(=O)[C@]12CCC(C)(C)C[C@H]1[C@H]1C(=O)C=C3[C@@]4(C)C=C(C#N)C(=O)C(C)(C)[C@@H]4CC[C@@]3(C)[C@]1(C)CC2 [BARDOXOLONE METHYL]
inhibition in vivo at 59.4 µmol/kg [1]: 58.4% | inhibition (HCT-8 [2]): Active | Activity (Mus musculus [3]): Non-toxic | inhibition (HCT-8 [4]): inactive | inhibition (HCT-8 [5]): Active | Activity (Mus musculus [6]): 16.7 g | Activity (Mus musculus [7]): Non-toxic

CC1(C)CC[C@]2(C(=O)NCC(=O)OCC#CCOc3no[n+]([O-])c3S(=O)(=O)c3ccccc3)CC[C@]3(C)[C@H](C(=O)C=C4[C@@]5(C)C=C(C#N)C(=O)C(C)(C)[C@@H]5CC[C@]43C)[C@@H]2C1
Activity (Mus musculus [8]): 17.5 g | Activity (Mus musculus [9]): 16.7 g | Activity (Mus musculus [10]): Non-toxic | inhibition (HCT-8 [11]): inactive | inhibition (HCT-8 [12]): Dose-dependent effect | inhibition [13]: Dose-dependent effect | Activity (Mus musculus [14]): Non-toxic | Activity (Mus musculus [15]): Non-toxic | Activity (HCT-8 [16]): Dose-dependent effect | inhibition (HCT-8 [17]): Dose-dependent effect | mortality at 336 h [18]: 0% | inhibition (HCT-8 [19]): inactive | Activity (Mus musculus [20]): Non-toxic | inhibition (HCT-8 [21]): Dose-dependent effect | Activity (Mus musculus [22]): Non-toxic | Activity (Mus musculus [23]): Non-toxic
